# Test results published in ChEMBL document CHEMBL3621116, “Benzimidazole Derivatives as Potent JAK1-Selective Inhibitors” (J Med Chem, 2015).
# Calls of active or inactive are those of the source. No cut-off for these calls is given here.
# Experiments:
# [1] = biological target: T1, Tyrosine-protein kinase JAK3 (Homo sapiens, UniProt P52333); assay: Inhibition of JAK3 (unknown origin) using 16 uM of ATP and Tyr6 peptide by Z'-LYTE kinase assay
# T1 sequence (P52333 whole entry): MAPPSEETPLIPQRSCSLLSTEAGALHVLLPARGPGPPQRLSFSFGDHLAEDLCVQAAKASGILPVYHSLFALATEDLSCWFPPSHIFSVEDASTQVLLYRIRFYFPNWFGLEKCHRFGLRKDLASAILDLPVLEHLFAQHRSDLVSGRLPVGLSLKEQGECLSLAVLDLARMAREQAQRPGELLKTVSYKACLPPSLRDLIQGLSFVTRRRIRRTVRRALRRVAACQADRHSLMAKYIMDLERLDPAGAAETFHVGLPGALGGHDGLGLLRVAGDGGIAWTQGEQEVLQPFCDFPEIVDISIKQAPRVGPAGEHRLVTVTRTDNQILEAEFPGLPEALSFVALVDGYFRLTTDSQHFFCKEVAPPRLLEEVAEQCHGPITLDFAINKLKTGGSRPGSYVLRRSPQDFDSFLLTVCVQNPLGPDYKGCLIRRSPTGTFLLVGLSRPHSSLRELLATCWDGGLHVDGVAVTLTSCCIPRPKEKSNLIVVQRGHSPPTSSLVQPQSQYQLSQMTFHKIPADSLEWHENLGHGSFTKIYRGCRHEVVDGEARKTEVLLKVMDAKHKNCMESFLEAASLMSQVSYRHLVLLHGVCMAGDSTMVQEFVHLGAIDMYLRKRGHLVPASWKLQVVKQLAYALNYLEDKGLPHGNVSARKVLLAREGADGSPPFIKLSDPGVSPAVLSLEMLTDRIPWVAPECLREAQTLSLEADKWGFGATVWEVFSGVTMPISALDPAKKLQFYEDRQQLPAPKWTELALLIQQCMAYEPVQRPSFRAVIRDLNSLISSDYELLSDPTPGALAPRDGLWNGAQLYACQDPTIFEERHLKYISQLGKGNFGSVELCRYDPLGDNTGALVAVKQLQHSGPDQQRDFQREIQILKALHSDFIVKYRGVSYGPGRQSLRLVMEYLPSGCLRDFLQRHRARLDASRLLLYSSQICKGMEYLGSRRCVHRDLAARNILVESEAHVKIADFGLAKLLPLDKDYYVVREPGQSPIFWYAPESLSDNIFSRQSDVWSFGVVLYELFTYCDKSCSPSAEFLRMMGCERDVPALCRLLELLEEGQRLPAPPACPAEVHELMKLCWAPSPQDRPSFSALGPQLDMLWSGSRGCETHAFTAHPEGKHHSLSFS
# [2] = biological target: T2, Tyrosine-protein kinase JAK2 (Homo sapiens, UniProt O60674); assay: Inhibition of JAK2 (unknown origin) using 35 uM of ATP and Tyr6 peptide by Z'-LYTE kinase assay
# Homo sapiens [3] = organism: Homo sapiens; assay: Selectivity ratio of IC50 for JAK2 (unknown origin) using 35 uM of ATP and Tyr6 peptide to IC50 for JAK1 (unknown origin) using 87 uM of ATP and Tyr6 peptide
# Procedure, shortened: (§1)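 JAK1 selectivity taken as IC50 against JAK2 or JAK3 divided by IC50 against JAK1. […] IC50s are means ± SD of three independent experiments.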
# [4] = biological target: T3, Tyrosine-protein kinase JAK1 (Homo sapiens, UniProt P23458); assay: Inhibition of JAK1 (unknown origin) using 87 uM of ATP and Tyr6 peptide by Z'-LYTE kinase assay
# [5] = biological target: T4, Non-receptor tyrosine-protein kinase TYK2 (Homo sapiens, UniProt P29597); assay: Inhibition of Tyk2 (unknown origin) using 25 uM of ATP and Tyr3 peptide by Z'-LYTE kinase assay
# Homo sapiens [6] = organism: Homo sapiens; assay: Selectivity ratio of IC50 for JAK3 (unknown origin) using 16 uM of ATP and Tyr6 peptide to IC50 for JAK1 (unknown origin) using 87 uM of ATP and Tyr6 peptide; procedure, shortened: as §1
# [7] = biological target: T2, Tyrosine-protein kinase JAK2; assay: Inhibition of JAK2 (unknown origin)
# [8] = biological target: T3, Tyrosine-protein kinase JAK1; conditions: A-431, 0.001 to 10 uM
# [9] = Volume of distribution at steady state in Sprague-Dawley rat at 5 mg/kg, iv; assay type: ADME, organism-based; conditions: in vivo, read-out: Vdss
# Procedure, shortened: (§2)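 Rats dosed intravenously. Steady-state volume of distribution, systemic plasma clearance and plasma half-life derived from plasma concentration data.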
# [10] = biological target: T1, Tyrosine-protein kinase JAK3; assay: Inhibition of JAK3 (unknown origin) using 1 mM of ATP and Tyr6 peptide by Z'-LYTE kinase assay
# [11] = Permeability of the compound by PAMPA; assay type: physicochemical; conditions: read-out: permeability
# [12] = Plasma clearance in Sprague-Dawley rat at 5 mg/kg, iv; assay type: ADME, organism-based; procedure, shortened: as §2
# [13] = biological target: T2, Tyrosine-protein kinase JAK2; assay: Inhibition of JAK2 in human A431 cells assessed as erythropoietin-induced STAT5 phosphorylation at 0.001 to 10 uM after 2 hrs by ELISA; assay type: cell-based; conditions: A-431
# [14] = biological target: T2, Tyrosine-protein kinase JAK2; assay: Inhibition of JAK2 (unknown origin) using 1 mM of ATP and Tyr6 peptide by Z'-LYTE kinase assay
# [15] = Oral bioavailability in Sprague-Dawley rat at 10 mg/kg; assay type: ADME, organism-based; conditions: in vivo
# [16] = biological target: T3, Tyrosine-protein kinase JAK1; assay: Inhibition of JAK1 (unknown origin) using 1 mM of ATP and Tyr6 peptide by Z'-LYTE kinase assay
# [17] = biological target: T4, Non-receptor tyrosine-protein kinase TYK2; assay: Inhibition of Tyk2 (unknown origin) using 1 mM of ATP and Tyr3 peptide by Z'-LYTE kinase assay
# [18] = Half life in Sprague-Dawley rat at 5 mg/kg, iv; assay type: ADME, organism-based; conditions: in vivo; procedure, shortened: as §2
# Homo sapiens [19] = organism: Homo sapiens; assay: Selectivity ratio of IC50 for JAK2 (unknown origin) to IC50 for JAK1 (unknown origin) by cell based assay
# T4 sequence (P29597 whole entry): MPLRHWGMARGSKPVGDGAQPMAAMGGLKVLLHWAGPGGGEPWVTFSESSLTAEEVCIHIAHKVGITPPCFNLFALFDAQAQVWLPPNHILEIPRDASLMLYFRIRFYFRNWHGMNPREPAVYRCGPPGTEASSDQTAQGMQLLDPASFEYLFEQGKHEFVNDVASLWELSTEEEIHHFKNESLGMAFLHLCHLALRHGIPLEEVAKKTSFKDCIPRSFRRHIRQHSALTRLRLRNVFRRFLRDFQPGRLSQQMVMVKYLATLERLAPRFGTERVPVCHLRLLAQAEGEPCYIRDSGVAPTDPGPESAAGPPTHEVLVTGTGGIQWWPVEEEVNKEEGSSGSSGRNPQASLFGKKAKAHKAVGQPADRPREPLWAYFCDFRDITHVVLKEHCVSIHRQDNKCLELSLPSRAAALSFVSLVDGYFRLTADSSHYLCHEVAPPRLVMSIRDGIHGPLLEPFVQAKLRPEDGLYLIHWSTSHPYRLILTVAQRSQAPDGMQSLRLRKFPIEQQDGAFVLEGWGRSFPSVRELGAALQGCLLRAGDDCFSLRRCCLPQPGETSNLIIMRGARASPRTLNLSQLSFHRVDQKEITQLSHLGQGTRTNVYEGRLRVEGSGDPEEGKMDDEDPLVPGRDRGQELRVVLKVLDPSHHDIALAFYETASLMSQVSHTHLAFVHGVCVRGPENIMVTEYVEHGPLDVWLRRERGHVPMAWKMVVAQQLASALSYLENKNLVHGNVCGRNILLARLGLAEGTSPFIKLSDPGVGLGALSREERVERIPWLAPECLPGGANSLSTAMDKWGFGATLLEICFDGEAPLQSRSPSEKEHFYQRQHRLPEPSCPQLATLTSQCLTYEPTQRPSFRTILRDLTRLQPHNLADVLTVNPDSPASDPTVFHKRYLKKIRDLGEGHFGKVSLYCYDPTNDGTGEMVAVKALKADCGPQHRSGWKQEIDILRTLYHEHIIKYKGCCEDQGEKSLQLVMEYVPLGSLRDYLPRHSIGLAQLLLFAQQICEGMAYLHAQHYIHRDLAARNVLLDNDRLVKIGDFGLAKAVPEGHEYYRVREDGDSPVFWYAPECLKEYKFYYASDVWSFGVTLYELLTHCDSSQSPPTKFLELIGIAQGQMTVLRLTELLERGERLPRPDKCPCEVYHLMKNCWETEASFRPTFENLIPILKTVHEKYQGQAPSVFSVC
# T2 sequence (O60674 whole entry): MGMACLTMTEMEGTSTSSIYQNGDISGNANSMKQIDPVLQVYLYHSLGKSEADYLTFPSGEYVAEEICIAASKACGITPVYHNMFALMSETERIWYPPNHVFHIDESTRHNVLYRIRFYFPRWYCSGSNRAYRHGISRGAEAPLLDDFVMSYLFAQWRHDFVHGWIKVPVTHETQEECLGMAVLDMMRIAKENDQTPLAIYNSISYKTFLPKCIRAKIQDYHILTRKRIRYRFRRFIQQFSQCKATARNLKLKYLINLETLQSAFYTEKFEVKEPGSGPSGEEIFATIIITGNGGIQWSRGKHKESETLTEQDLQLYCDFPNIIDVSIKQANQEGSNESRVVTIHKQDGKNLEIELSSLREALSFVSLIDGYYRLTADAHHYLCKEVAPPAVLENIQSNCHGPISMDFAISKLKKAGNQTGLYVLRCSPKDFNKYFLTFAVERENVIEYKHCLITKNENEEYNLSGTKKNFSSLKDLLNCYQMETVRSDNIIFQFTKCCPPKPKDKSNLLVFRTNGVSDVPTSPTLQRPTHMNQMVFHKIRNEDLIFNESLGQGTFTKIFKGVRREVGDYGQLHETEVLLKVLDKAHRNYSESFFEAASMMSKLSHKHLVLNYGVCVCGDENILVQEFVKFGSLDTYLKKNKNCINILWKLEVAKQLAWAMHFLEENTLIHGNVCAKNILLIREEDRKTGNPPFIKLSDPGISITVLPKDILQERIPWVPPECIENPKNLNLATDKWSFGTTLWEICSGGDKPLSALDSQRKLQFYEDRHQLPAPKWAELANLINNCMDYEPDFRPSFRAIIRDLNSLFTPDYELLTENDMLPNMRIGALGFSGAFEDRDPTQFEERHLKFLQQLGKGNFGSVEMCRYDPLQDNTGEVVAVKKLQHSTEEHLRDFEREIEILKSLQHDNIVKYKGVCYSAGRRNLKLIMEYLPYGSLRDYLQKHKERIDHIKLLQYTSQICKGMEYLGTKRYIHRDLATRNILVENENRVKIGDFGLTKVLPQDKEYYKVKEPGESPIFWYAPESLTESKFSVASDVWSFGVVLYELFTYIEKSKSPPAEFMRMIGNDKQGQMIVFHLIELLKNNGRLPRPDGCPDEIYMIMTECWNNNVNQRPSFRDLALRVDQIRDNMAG
# T3 sequence (P23458 whole entry): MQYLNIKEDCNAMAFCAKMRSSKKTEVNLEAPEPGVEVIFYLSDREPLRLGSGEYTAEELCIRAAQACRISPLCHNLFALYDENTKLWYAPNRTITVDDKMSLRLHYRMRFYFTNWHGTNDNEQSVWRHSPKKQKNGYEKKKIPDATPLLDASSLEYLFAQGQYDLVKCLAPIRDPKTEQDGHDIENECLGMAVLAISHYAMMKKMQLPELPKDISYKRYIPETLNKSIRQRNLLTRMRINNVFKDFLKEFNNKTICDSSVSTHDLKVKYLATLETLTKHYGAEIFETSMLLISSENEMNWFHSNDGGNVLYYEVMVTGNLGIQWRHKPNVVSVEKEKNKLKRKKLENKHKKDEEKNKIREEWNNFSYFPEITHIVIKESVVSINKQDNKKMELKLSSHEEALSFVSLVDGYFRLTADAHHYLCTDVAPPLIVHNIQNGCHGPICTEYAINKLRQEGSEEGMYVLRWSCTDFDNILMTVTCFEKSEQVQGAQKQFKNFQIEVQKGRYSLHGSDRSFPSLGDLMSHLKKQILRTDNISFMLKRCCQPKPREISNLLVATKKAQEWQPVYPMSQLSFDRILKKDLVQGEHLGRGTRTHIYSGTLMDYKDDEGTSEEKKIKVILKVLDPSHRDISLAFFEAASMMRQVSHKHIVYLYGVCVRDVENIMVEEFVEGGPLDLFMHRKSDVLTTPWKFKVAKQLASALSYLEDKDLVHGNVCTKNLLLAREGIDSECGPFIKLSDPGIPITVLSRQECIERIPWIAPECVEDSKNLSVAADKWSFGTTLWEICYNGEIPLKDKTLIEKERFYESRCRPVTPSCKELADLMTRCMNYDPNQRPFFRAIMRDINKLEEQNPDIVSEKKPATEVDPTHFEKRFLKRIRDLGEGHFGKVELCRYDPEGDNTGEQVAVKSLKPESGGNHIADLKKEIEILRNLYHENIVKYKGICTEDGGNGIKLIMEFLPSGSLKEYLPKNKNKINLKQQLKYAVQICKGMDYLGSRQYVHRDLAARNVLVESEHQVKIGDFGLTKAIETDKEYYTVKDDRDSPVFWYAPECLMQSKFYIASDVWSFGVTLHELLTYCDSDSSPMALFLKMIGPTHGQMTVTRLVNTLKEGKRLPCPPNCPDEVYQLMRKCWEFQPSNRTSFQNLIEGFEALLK
Compound,IC50 [1] [nM],IC50 [2] [nM],Ratio IC50 (Homo sapiens [3]),IC50 [4] [µM],IC50 [5] [µM],Ratio IC50 (Homo sapiens [6]),other results
NCCn1c(-c2ccncc2)nc2cc(C(N)=O)ccc21,10500,13500,0.4,32.4,5.8,0.3,
NCCn1c(-c2ccccc2)nc2cc(C(N)=O)ccc21,14100,2800,0.2,11.6,4.2,1,
N#Cc1ccc(-c2nc3cc(C(N)=O)ccc3n2CCN)cc1,1900,2600,0.9,2.9,2.5,0.7,
CC[C@@](C)(Nc1ccnc(-c2c[nH]c3ncccc23)n1)C(=O)NCC(F)(F)F [DECERNOTINIB],,,,,,,IC50 [7]: 13 nM
CC(C)c1ccc(-c2nc3cc(C(N)=O)ccc3n2CCN)cc1,1900,5900,2,3.1,2.7,0.6,
NCCCc1nc2cc(C(N)=O)ccc2n1CCN,1100,1600,0.7,2.2,2.5,0.5,
NCCn1c(-c2ccc(O)cc2O)nc2cc(C(N)=O)ccc21,2900,2500,0.8,3.1,3.7,0.9,
NCCc1nc2cc(C(N)=O)ccc2n1CCN,1500,2900,29,0.1,3.1,15,
NCCn1c(-c2cncnc2)nc2cc(C(N)=O)ccc21,2500,1600,0.5,3.4,2.8,0.7,
NCCn1c(-c2ccc(O)cc2)nc2cc(C(N)=O)ccc21,2400,1300,11,0.1,3.2,20,
NCCCn1c(-c2ccccc2)nc2cc(C(N)=O)ccc21,1800,20500,2,11.3,2.7,0.2,
Cc1ccc(-c2nc3cc(C(N)=O)ccc3n2CCN)cc1,2300,2600,0.7,3.7,3.5,0.6,
NCCn1c(-c2ccc(C(F)(F)F)cc2)nc2cc(C(N)=O)ccc21,2100,4800,0.5,9.3,3.2,0.2,
NCCn1c(C2CCCCC2)nc2cc(C(N)=O)ccc21,2500,4100,1,4.3,3.3,0.6,
NCCn1c(-c2cccnc2N)nc2cc(C(N)=O)ccc21,1900,4700,0.6,8.1,4.3,0.2,
NCCn1c(C2CCNCC2)nc2cc(C(N)=O)ccc21,1260,3150,63,0.05,3.7,25,inhibition [8]: inactive; Vd [9]: 0.5 L/kg; IC50 [10]: 232 µM; Papp [11]: 0.1 ×10⁻⁶ cm/s; clearance [12]: 6.67 mL/min/kg; inhibition [13]: inactive; IC50 [14]: 437 µM; bioavailability [15]: 0.7%; IC50 [16]: 5.7 µM; IC50 [17]: 759 µM; half-life [18]: 546 min
CC[C@@H]1CN(C(=O)NCC(F)(F)F)C[C@@H]1c1cnc2cnc3[nH]ccc3n12,,,,,,,Ratio IC50 (Homo sapiens [19]): 74
NCCCn1c(CCN)nc2cc(C(N)=O)ccc21,1500,2200,0.4,6.1,6.4,0.2,
